Test results taken from publication PMC9380907 (Analytica Chimica Acta, 2022).

Assays:
Type in all cases: binding
TGF = assay: ITC of probe 2 with TGF; details: 25 °C
Summary of the method: (§1)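 MicroCal ITC200 titrations at 25 °C: 38 consecutive injections at intervals of at least 120 s. All solutions were degassed beforehand. Heats of dilution, measured by titrating beyond saturation, were subtracted from each data set.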

[1] = ITC of probe 2 with the label; details: 25 °C, 10 mM PBS pH 7.4, 0.5 mM probe 2 into 0.05 mM label
Summary of the method: as §1

ITC with heparin = details: 25 °C, 10 mM PBS pH 7.4
Summary of the method: as §1

Cu = details: SWV, n = 3
Summary of the method: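 Au slides were cleaned by sonication in 20 wt% ethanolamine at about 50 °C, then dipped briefly in piranha. Probe 1 (2.5 μM) with 5 mM TCEP in 10 mM PBS pH 7.4 was assembled at 4 °C for 16 h, then backfilled with 1 mM 9-mercaptononanol for 3 h at RT. Cu was loaded with 10 μM CuCl2 for 30 min at RT. Cathepsin B was in 25 mM MES pH 5.0 and incubated at 37 °C. SWV was run in N2-purged 10 mM PBS pH 7.4 (SCE, Pt counter), with at least three independent repeats.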

(MUA)K–FSHF-(ARKKAAKA)3VLVLVLVL [probe 2]
Binding to target TGF (TGF; 10 mM PBS pH 7.4, 0.5 mM probe 2 into 0.05 mM TGF): bind strongly
Binding with target TGF relative to label (TGF; 10 mM PBS pH 7.4, comparison with label): stronger
Binding to label [1]: bind strongly

TGF beta 1: transforming growth factor-beta 1, from R&D system
Interaction with heparin (ITC with heparin): weak interactions with heparin

11-Mercaptoundecanoic acid (MUA)K-DAHKI-(ARKKAAKA)3VLVLVLVL [probe 1]
Binding with Cu II ion (Cu; surface immobilized probe 1, after cleavage by target enzyme (33 nM)): completely abolish the binding
Binding with Cu II ion (Cu; surface immobilized probe 1, before enzyme cleavage): relatively strong binding
